# From ChEMBL document CHEMBL1127046, “Antitumor agents. 3. Synthesis and biological activity of 4 beta-alkyl derivatives containing hydroxy, amino, and amido groups of 4'-O-demethyl-4-desoxypodophyllotoxin as antitumor agents” (J Med Chem, 1993)
# Key:
# L1210 [1] = assay: Increase in life span at the dose of 2.5 (mg/kg/day); assay type: functional, Mus musculus
# P388 [2] = assay: Cytotoxicity against P388 leukemia; assay type: functional, cell-based; details: Mus musculus
# [3] = Inhibition of DNA topoisomerase II from rat liver measured as 50% reduction in the amount of minicircle DNA relative to the control
# Tubulin = Tubulin (Bos taurus, UniProt Q6B856+Q862L2+Q862F3); assay: Drug concentration needed to produce a 50% reduction of bovine brain tubulin polymerization relative to the control
# L1210 [4] = assay: The number of mice survived for 30 days at the dose of 40 (mg/kg/day); assay type: functional, Mus musculus
# L1210 [5] = assay: Antitumor activity in vivo expressed as the percentage increase in life span at the dose of 40 (mg/kg/day); assay type: functional, Mus musculus
# L1210 [6] = assay: The number of mice survived for 30 days at the dose of 20 (mg/kg/day); assay type: functional, Mus musculus
# L1210 [7] = assay: Antitumor activity in vivo expressed as the percentage increase in life span at the dose of 20 (mg/kg/day); assay type: functional, Mus musculus
# ACHN = assay: Inhibition of growth of renal cancer ACHN cell line; assay type: functional; details: Homo sapiens, read-out: ED50 (the source's name)
# How it was run: (§1)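 Human tumour cell lines plated and grown 24 h in a CO2 incubator, then exposed to compound for 96 or 4 h. Cells counted by hemocytometer. IC50 is the concentration giving 50% reduction in cell number versus untreated control.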
# A549 = assay: Inhibition of growth of lung non-small cell carcinoma A-549 cell line; assay type: functional; details: Homo sapiens, read-out: ED50 (the source's name)
# How it was run: (§2)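 Cells were seeded and cultured for 24 h, then exposed to drug for 96 or 4 h. Cells were counted by hemocytometer. IC50 is the concentration giving a 50% reduction in cell number relative to control.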
# [8] = Inhibition of growth of colon carcinoma COLO 2-1 cell line; assay type: functional; details: Homo sapiens, read-out: ED50 (the source's name); how it was run: as §2
# COLO 320DM = assay: Inhibition of growth of colon carcinoma COLO 320DM; assay type: functional; details: Homo sapiens, read-out: ED50 (the source's name); how it was run: as §2
# Homo sapiens = species on record: Homo sapiens; assay: Inhibition of growth of hepatoma HLE cell line; assay type: functional; details: read-out: ED50 (the source's name); how it was run: as §2
# [9] = Inhibition of growth of renal cancer G-402 cell line; assay type: functional; details: Homo sapiens, read-out: ED50 (the source's name); how it was run: as §1
# [10] = Inhibition of growth of hepatoma HLF cell line; assay type: functional; details: Homo sapiens, read-out: ED50 (the source's name); how it was run: as §2
# L1210 [11] = assay: The number of mice survived for 30 days; assay type: functional, Mus musculus
# L1210 [12] = assay: Antitumor activity in vivo expressed as the percentage increase in life span at the dose of 10 (mg/kg/day); assay type: functional, Mus musculus
# [13] = system: Lewis lung carcinoma cell line; assay: Antitumor activity in vivo expressed as the percentage increase in life span at the dose of 4 (mg/kg/day); (p<0.001); assay type: functional, Mus musculus
# [14] = system: Lewis lung carcinoma cell line; assay: Antitumor activity in vivo expressed as the percentage increase in life span at the dose of 7 (mg/kg/day); (p<0.001); assay type: functional, Mus musculus
# [15] = system: Lewis lung carcinoma cell line; assay: Antitumor activity in vivo expressed as the percentage increase in life span at the dose of 12 (mg/kg/day); (p<0.001); assay type: functional, Mus musculus
# [16] = system: Lewis lung carcinoma cell line; assay: Antitumor activity in vivo expressed as the percentage increase in life span at the dose of 2.32 (mg/kg/day); (p<0.005); assay type: functional, Mus musculus
# [17] = system: Lewis lung carcinoma cell line; assay: Antitumor activity in vivo expressed as the percentage increase in life span at the dose of 21 (mg/kg/day); (p<0.005); assay type: functional, Mus musculus
# [18] = system: Lewis lung carcinoma cell line; assay: Mean body weight change at the dose of 7 (mg/kg/day); assay type: functional, Mus musculus
# How it was run: (§3)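 Male BDF1 mice (5 weeks) given 3.2 x 10^5 Lewis lung carcinoma cells iv on day 0, then dosed iv on days 1–5. Seven mice per group, 14 controls. Mean body weight change (g) taken from day 0 to day 6.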
# [19] = system: Lewis lung carcinoma cell line; assay: Mean body weight change at the dose of 12 (mg/kg/day); assay type: functional, Mus musculus; how it was run: as §3
# [20] = system: Lewis lung carcinoma cell line; assay: Mean body weight change at the dose of 2.3 (mg/kg/day); assay type: functional, Mus musculus; how it was run: as §3
# [21] = system: Lewis lung carcinoma cell line; assay: Mean body weight change at the dose of 21 (mg/kg/day); assay type: functional, Mus musculus; how it was run: as §3
# [22] = system: Lewis lung carcinoma cell line; assay: Mean body weight change at the dose of 4 (mg/kg/day); assay type: functional, Mus musculus; how it was run: as §3
# P388 [23] = assay: Increased life span at the P388 dose of 4 (mg/kg/day); assay type: functional, Mus musculus
# How it was run: (§4)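 P388 leukaemia, 1 × 10^6 cells given sc to male CDF1 mice (5 weeks old) on day 0. Drug was dosed iv on days 1–5 in saline with 3.5% DMSO and 6.5% Tween 80. Groups had 7 mice; controls had 10. ILS was calculated from mean survival time of treated versus control mice, excluding 30-day survivors.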
# P388 [24] = assay: Increased life span at the P388 dose of 7 (mg/kg/day); assay type: functional, Mus musculus; how it was run: as §4
# [25] = Inhibition of growth of lung non-small cell carcinoma PC-7 cell line; assay type: functional; details: Homo sapiens, read-out: ED50 (the source's name); how it was run: as §2
# [26] = Inhibition of growth of lung small cell carcinoma RERF-LC-MA cell line; assay type: functional; details: Homo sapiens; read-out: ED50 (the source's name); how it was run: as §2
# SBC-3 = assay: Inhibition of growth of lung small cell carcinoma SBC-3 cell line; assay type: functional; details: Homo sapiens, read-out: ED50 (the source's name); how it was run: as §1
# [27] = system: Lewis lung carcinoma cell line; assay: Percentage inhibition of tumor growth at the lewis lung dose of 12 (mg/kg/ day); (p<0.01); assay type: functional, Mus musculus
# How it was run: (§5)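 Lewis lung carcinoma fragments (2 mm3) implanted sc into male BDF1 mice (5 weeks) on day 0. Compound given iv on days 4–8, in saline or saline with 3.5% DMSO and 6.5% Tween 80. Seven mice per group, 10 controls. Percent inhibition from mean tumour weight versus control on day 17; p<0.05, 0.01 or 0.001 versus control.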
# [28] = system: Lewis lung carcinoma cell line; assay: Percentage inhibition of tumor growth at the lewis lung dose of 7 (mg/kg/day); (p<0.05); assay type: functional, Mus musculus; how it was run: as §5
# P388 [29] = assay: Increased life span at the P388 dose of 2.3 (mg/kg/day); assay type: functional, Mus musculus; how it was run: as §4
smiles,measurement,setting,value
COc1cc([C@@H]2c3cc4c(cc3[C@@H](CCN(C)C)C3COC(=O)[C@@H]32)OCO4)cc(OC)c1O.Cl (stereo partly drawn),ILS max,L1210 [1],67%
same,IC50,P388 [2],0.06 µM
same,IC50,[3],36.7 µM
same,IC50,Tubulin,> 100 µM
COc1cc([C@@H]2c3cc4c(cc3[C@@H](CCN(C)N(C)C)C3COC(=O)[C@@H]32)OCO4)cc(OC)c1O.Cl (stereo partly drawn),Survivors,L1210 [4],6
same,ILS max,L1210 [5],74%
same,IC50,P388 [2],0.02 µM
same,IC50,[3],58.3 µM
same,IC50,Tubulin,> 100 µM
CCCCCCN(C)CC[C@@H]1c2cc3c(cc2[C@@H](c2cc(OC)c(O)c(OC)c2)[C@H]2C(=O)OCC12)OCO3.Cl (stereo partly drawn),Survivors,L1210 [6],6
same,IC50,P388 [2],0.019 µM
same,IC50,[3],61.4 µM
same,IC50,Tubulin,> 167 µM
same,ILS max,L1210 [7],106%
COc1cc([C@@H]2c3cc4c(cc3[C@@H](O[C@@H]3O[C@@H]5CO[C@@H](C)O[C@H]5[C@H](O)[C@H]3O)[C@H]3COC(=O)[C@H]23)OCO4)cc(OC)c1O [ETOPOSIDE],EC50,ACHN,13 µg/mL
same,EC50,A549,2.9 µg/mL
same,EC50,[8],59 µg/mL
same,EC50,COLO 320DM,14 µg/mL
same,EC50,Homo sapiens,1.5 µg/mL
same,EC50,[9],4.8 µg/mL
same,EC50,[10],19 µg/mL
same,Survivors,L1210 [11],3
same,ILS max,L1210 [12],102%
same,ILS max,[13],24%
same,ILS max,[14],21%
same,ILS max,[15],81%
same,ILS max,[16],17%
same,ILS max,[17],91%
same,bwc,[18],-0.8 g
same,bwc,[19],-2.6 g
same,bwc,[20],0 g
same,bwc,[21],-3.8 g
same,bwc,[22],-0.4 g
same,IC50,P388 [2],0.01 µM
same,ILS max,P388 [23],196%
same,ILS max,P388 [24],226%
same,EC50,[25],35 µg/mL
same,EC50,[26],> 59 µg/mL
same,EC50,SBC-3,1.6 µg/mL
same,IC50,[3],59.2 µM
same,Inhibition,[27],60%
same,Inhibition,[28],39%
same,ILS max,P388 [29],151%
